Laboratory results: ChEMBL document CHEMBL4020833, “A Systematic Exploration of Macrocyclization in Apelin-13: Impact on Binding, Signaling, Stability, and Cardiovascular Effects” (J Med Chem, 2018)
Starred links: 1 amine or outer side, 2 acyl side, 3 side chain; linkers in the order of their positions; H or OH if unused. Positions of bridges follow the written chain, without caps; N, C: chain ends. Non-standard residues stand in square brackets, D forms with d. Residues, ends and D or L forms follow the SMILES beside them. *: point of attachment. X1 = O=C([C@H](CCN(CC=[*:3])S(=O)(=O)c1ccccc1[N+](=O)[O-])N[*:1])[*:2]; X6 = N=C(N)NCCC[C@H](NC(=O)[C@@H]1CCC(=O)N1)C(=O)[C@@H]1CCCN1*; X3 = C=CCN([C@@H](CCCNC(=N)N)C(=O)[*:2])[*:1]; X4 = O=C([C@H](CO)N(CC=[*:3])[*:1])[*:2]; X5 = O=C([C@H](CCNCC=[*:3])N[*:1])[*:2]; AllylGly = C=CC[C@H](N)C(=O)O; pGlu = O=C1CC[C@@H](C(=O)O)N1; Nle = CCCC[C@H](N)C(=O)O; CO = O=C([*:1])[*:2]

What was measured:
[1] = target: T1, Apelin receptor (Homo sapiens, UniProt P35414); test: Displacement of [125I]-[Nle75, Tyr77] Pyr1-apelin-13 from YFP-tagged human APJ receptor expressed in HEK293 cell membranes after 1 hr by gamma-counting method
T1 sequence (P35414 whole entry): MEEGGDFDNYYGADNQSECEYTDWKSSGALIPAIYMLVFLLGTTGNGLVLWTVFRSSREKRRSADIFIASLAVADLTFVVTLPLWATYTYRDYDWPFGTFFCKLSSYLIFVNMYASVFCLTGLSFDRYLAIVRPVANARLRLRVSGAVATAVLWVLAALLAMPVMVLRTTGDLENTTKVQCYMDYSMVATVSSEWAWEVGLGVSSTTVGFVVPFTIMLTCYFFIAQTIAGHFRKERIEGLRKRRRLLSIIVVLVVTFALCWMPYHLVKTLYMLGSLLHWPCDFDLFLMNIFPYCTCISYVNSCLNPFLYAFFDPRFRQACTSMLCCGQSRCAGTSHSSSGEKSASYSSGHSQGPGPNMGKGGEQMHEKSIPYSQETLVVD

[2] = Half life in rat plasma at 1 mM by UPLC-MS analysis; format: ADME, cell-free
In short: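 Male rat plasma incubated with peptide at 37 °C for 2, 4, 7, 24 h (or 10, 20, 60, 120 min for short-lived peptides); quenched with acetonitrile-ethanol (1:1) plus nicotinamide internal standard, then UPLC-MS. Percent remaining fitted to exponential decay for half-life; means ± SEM of three independent experiments. 1 mM is the stock solution.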

[3] = target: T1, Apelin receptor; test: Activity at human APJ receptor expressed in HEK293 cells assessed as dissociation of Galphai1 from Gbetagamma subunit after 5 mins by BRET assay; format: cell-based
[4] = target: T1, Apelin receptor; test: Activity at GFP10-tagged human APJ receptor expressed in HEK293 cells assessed as induction of RlucII-tagged beta-arrestin-2 recruitment after 30 mins by BRET assay; format: cell-based

SMILES | Ki [1] [nM] | EC50 [3] [nM] | EC50 [4] [nM] | other results
CCCC[C@H](NC(=O)[C@@H]1C/C=C\CN(C(=O)[C@H](CC(C)C)NC(=O)[C@H](CCCNC(=N)N)NC(=O)[C@@H]2CCCN2C(=O)[C@H](CCCNC(=N)N)NC(=O)[C@@H]2CCC(=O)N2)[C@@H](CO)C(=O)N[C@@H](Cc2cnc[nH]2)C(=O)N[C@@H](CCCCN)C(=O)NCC(=O)N1)C(=O)N1CCC[C@H]1C(=O)N[C@@H](Cc1ccccc1)C(=O)O ([pGlu]RPRL[X4]HKG[AllylGly][Nle]PF-OH; staple (Z) 6-10) | 188 |  |  | half-life at 1000 µM [2]: > 24 h
CCCC[C@@H]1NC(=O)[C@@H](NC(=O)CNC(=O)[C@H](CCCCN)NC(=O)[C@H](Cc2cnc[nH]2)NC(=O)[C@H](CO)NC(=O)[C@H](CC(C)C)NC(=O)[C@H](CCCNC(=N)N)NC(=O)N2CCC[C@H]2C(=O)[C@H](CCCNC(=N)N)NC(=O)[C@@H]2CCC(=O)N2)C/C=C\C[C@@H](C(=O)O)NC(=O)[C@H](Cc2ccccc2)NC(=O)[C@@H]2CCCN2C1=O ({X6-CO}-RLSHKG[AllylGly][Nle]PF[AllylGly]-OH; staple (Z) 7-11) | 310 |  |  | 
C=CC[C@H](NC(=O)[C@H](CC(C)C)NC(=O)[C@H](CCCNC(=N)N)NC(=O)[C@@H]1CCCN1C(=O)[C@H](CC=C)NC(=O)[C@@H]1CCC(=O)N1)C(=O)N[C@@H](Cc1cnc[nH]1)C(=O)N[C@@H](CCCCN)C(=O)NCC(=O)N1CCC[C@H]1C(=O)N[C@@H](CCCC)C(=O)N1CCC[C@H]1C(=O)N[C@@H](Cc1ccccc1)C(=O)O | 523 |  |  | 
CCCC[C@H](NC(=O)[C@@H]1CCCN1C(=O)CNC(=O)[C@@H]1C/C=C\C[C@H](NC(=O)[C@@H]2CCCN2C(=O)[C@H](CCCNC(=N)N)NC(=O)[C@@H]2CCC(=O)N2)C(=O)N[C@@H](CC(C)C)C(=O)N[C@@H](CO)C(=O)N[C@@H](Cc2cnc[nH]2)C(=O)N1)C(=O)N1CCC[C@H]1C(=O)N[C@@H](Cc1ccccc1)C(=O)O ([pGlu]RP[AllylGly]LSH[AllylGly]GP[Nle]PF-OH; staple (Z) 4-8) | 6070 |  |  | 
C=CC[C@H](NC(=O)[C@H](Cc1cnc[nH]1)NC(=O)[C@H](CO)NC(=O)[C@H](CC(C)C)NC(=O)[C@H](CC=C)NC(=O)[C@@H]1CCCN1C(=O)[C@H](CCCNC(=N)N)NC(=O)[C@@H]1CCC(=O)N1)C(=O)NCC(=O)N1CCC[C@H]1C(=O)N[C@@H](CCCC)C(=O)N1CCC[C@H]1C(=O)N[C@@H](Cc1ccccc1)C(=O)O ([pGlu]RP[AllylGly]LSH[AllylGly]GP[Nle]PF-OH) | 489 |  |  | 
CCCC[C@@H]1NC(=O)[C@@H]2CCCN2C(=O)[C@@H](N)CCNC/C=C\C[C@@H](C(=O)O)NC(=O)[C@@H]2CCCN2C1=O (H-[X5]P[Nle]P[AllylGly]-OH; staple (Z) 1-5) | > 10000 |  |  | 
C=CC[C@H](NC(=O)CNC(=O)[C@H](CCCCN)NC(=O)[C@H](Cc1cnc[nH]1)NC(=O)[C@H](CC=C)NC(=O)[C@H](CC(C)C)NC(=O)[C@H](CCCNC(=N)N)NC(=O)[C@@H]1CCCN1C(=O)[C@H](CCCNC(=N)N)NC(=O)[C@@H]1CCC(=O)N1)C(=O)N[C@@H](CCCC)C(=O)N1CCC[C@H]1C(=O)N[C@@H](Cc1ccccc1)C(=O)O ([pGlu]RPRL[AllylGly]HKG[AllylGly][Nle]PF-OH) | 194 |  |  | 
CCCC[C@@H]1NC(=O)[C@@H]2CCCN2C(=O)[C@@H](N)CCN(S(=O)(=O)c2ccccc2[N+](=O)[O-])C/C=C\C[C@@H](C(=O)O)NC(=O)[C@@H]2CCCN2C1=O (H-[X1]P[Nle]P[AllylGly]-OH; staple (Z) 1-5) | > 10000 |  |  | 
CCCC[C@@H]1NC(=O)[C@@H]2CCCN2C(=O)[C@@H](NC(=O)[C@H](CCCCN)NC(=O)[C@H](Cc2cnc[nH]2)NC(=O)[C@H](CO)NC(=O)[C@H](CC(C)C)NC(=O)[C@H](CCCNC(=N)N)NC(=O)[C@@H]2CCCN2C(=O)[C@H](CCCNC(=N)N)NC(=O)[C@@H]2CCC(=O)N2)CCN(S(=O)(=O)c2ccccc2[N+](=O)[O-])C/C=C\C[C@H](C(=O)O)NC(=O)[C@@H]2CCCN2C1=O |  |  |  | Ki ([1]; hek293): 0.1 nM; EC50 ([3]; hek293): 1.7 nM; EC50 ([4]; hek293): 63 nM
CCCC[C@@H]1NC(=O)[C@@H]2CCCN2C(=O)[C@@H](NC(=O)[C@H](CCCCN)NC(=O)[C@H](Cc2cnc[nH]2)NC(=O)[C@H](CO)NC(=O)[C@H](CC(C)C)NC(=O)[C@H](CCCNC(=N)N)NC(=O)[C@@H]2CCCN2C(=O)[C@H](CCCNC(=N)N)NC(=O)[C@@H]2CCC(=O)N2)CCNC/C=C\C[C@H](C(=O)O)NC(=O)[C@@H]2CCCN2C1=O |  |  |  | Ki ([1]; hek293): 206 nM
CCCC[C@@H]1NC(=O)[C@@H]2CCCN2C(=O)[C@@H](NC(=O)[C@H](CCCCN)NC(=O)[C@H](Cc2cnc[nH]2)NC(=O)[C@H](CO)NC(=O)[C@H](CC(C)C)NC(=O)[C@H](CCCNC(=N)N)NC(=O)[C@@H]2CCCN2C(=O)[C@H](CCCNC(=N)N)NC(=O)[C@@H]2CCC(=O)N2)CCNC/C=C\C[C@@H](C(=O)O)NC(=O)[C@@H]2CCCN2C1=O | 917 |  |  | 
C=CC[C@H](NC(=O)[C@H](Cc1ccccc1)NC(=O)[C@@H]1CCCN1C(=O)[C@H](CCCC)NC(=O)[C@H](CC=C)NC(=O)CNC(=O)[C@H](CCCCN)NC(=O)[C@H](Cc1cnc[nH]1)NC(=O)[C@H](CO)NC(=O)[C@H](CC(C)C)NC(=O)[C@H](CCCNC(=N)N)NC(=O)[C@@H]1CCCN1C(=O)[C@H](CCCNC(=N)N)NC(=O)[C@@H]1CCC(=O)N1)C(=O)O ([pGlu]RPRLSHKG[AllylGly][Nle]PF[AllylGly]-OH) | 445 |  |  | 

Further lines, with some results ahead:

Ki [1] [nM] | EC50 [3] [nM] | EC50 [4] [nM] | SMILES | other results
2.7 | 2.1 | 91 | C=CC[C@H](NC(=O)[C@H](Cc1cnc[nH]1)NC(=O)[C@H](CO)NC(=O)[C@H](CC(C)C)NC(=O)[C@H](CCCNC(=N)N)N(CC=C)C(=O)[C@@H]1CCCN1C(=O)[C@H](CCCNC(=N)N)NC(=O)[C@@H]1CCC(=O)N1)C(=O)NCC(=O)N1CCC[C@H]1C(=O)N[C@@H](CCCC)C(=O)N1CCC[C@H]1C(=O)N[C@@H](Cc1ccccc1)C(=O)O ([pGlu]RP[X3]LSH[AllylGly]GP[Nle]PF-OH) | 
2.3 | 0.8 | 58 | C=CC[C@H](NC(=O)[C@H](Cc1cnc[nH]1)NC(=O)[C@H](CO)NC(=O)[C@H](CC(C)C)NC(=O)[C@H](CCCNC(=N)N)NC(=O)[C@@H]1CCCN1C(=O)[C@H](CCCNC(=N)N)NC(=O)[C@@H]1CCC(=O)N1)C(=O)NCC(=O)N1CCC[C@H]1C(=O)N[C@@H](CCCC)C(=O)N[C@@H](CC=C)C(=O)N[C@@H](Cc1ccccc1)C(=O)O ([pGlu]RPRLSH[AllylGly]GP[Nle][AllylGly]F-OH) | 
3.9 |  |  | C=CC[C@H](NC(=O)[C@H](CCCNC(=N)N)NC(=O)[C@@H]1CCCN1C(=O)[C@H](CCCNC(=N)N)NC(=O)[C@@H]1CCC(=O)N1)C(=O)N[C@@H](CO)C(=O)N[C@@H](Cc1cnc[nH]1)C(=O)N[C@@H](CCCCN)C(=O)N[C@@H](CC=C)C(=O)N1CCC[C@H]1C(=O)N[C@@H](CCCC)C(=O)N1CCC[C@H]1C(=O)N[C@@H](Cc1ccccc1)C(=O)O ([pGlu]RPR[AllylGly]SHK[AllylGly]P[Nle]PF-OH) | 
41 |  |  | CCCC[C@H](NC(=O)[C@@H]1CCCN1C(=O)[C@@H]1C/C=C\C[C@H](NC(=O)[C@H](CCCNC(=N)N)NC(=O)[C@@H]2CCCN2C(=O)[C@H](CCCNC(=N)N)NC(=O)[C@@H]2CCC(=O)N2)C(=O)N[C@@H](CO)C(=O)N[C@@H](Cc2cnc[nH]2)C(=O)N[C@@H](CCCCN)C(=O)N1)C(=O)N1CCC[C@H]1C(=O)N[C@@H](Cc1ccccc1)C(=O)O ([pGlu]RPR[AllylGly]SHK[AllylGly]P[Nle]PF-OH; staple (Z) 5-9) | 
1.9 | 9.2 | 274 | C=CC[C@H](NC(=O)[C@H](CO)NC(=O)[C@H](CC(C)C)NC(=O)[C@H](CCCNC(=N)N)NC(=O)[C@H](CC=C)NC(=O)[C@H](CCCNC(=N)N)NC(=O)[C@@H]1CCC(=O)N1)C(=O)N[C@@H](CCCCN)C(=O)NCC(=O)N1CCC[C@H]1C(=O)N[C@@H](CCCC)C(=O)N1CCC[C@H]1C(=O)N[C@@H](Cc1ccccc1)C(=O)O | 
2.9 | 5.7 | 232 | C=CC[C@H](NC(=O)[C@H](CC(C)C)NC(=O)[C@H](CCCNC(=N)N)NC(=O)[C@@H]1CCCN1C(=O)[C@H](CCCNC(=N)N)N(CC=C)C(=O)[C@@H]1CCC(=O)N1)C(=O)N[C@@H](Cc1cnc[nH]1)C(=O)N[C@@H](CCCCN)C(=O)NCC(=O)N1CCC[C@H]1C(=O)N[C@@H](CCCC)C(=O)N1CCC[C@H]1C(=O)N[C@@H](Cc1ccccc1)C(=O)O | 
0.3 | 1 | 42 | C=CC[C@H](NC(=O)[C@H](CO)NC(=O)[C@H](CC(C)C)NC(=O)[C@H](CCCNC(=N)N)NC(=O)[C@@H]1CCCN1C(=O)[C@H](CCCNC(=N)N)NC(=O)[C@@H]1CCC(=O)N1)C(=O)N[C@@H](CCCCN)C(=O)NCC(=O)N1CCC[C@H]1C(=O)N[C@@H](CC=C)C(=O)N1CCC[C@H]1C(=O)N[C@@H](Cc1ccccc1)C(=O)O ([pGlu]RPRLS[AllylGly]KGP[AllylGly]PF-OH) | 
2.5 | 0.4 | 35 | C=CC[C@H](NC(=O)[C@H](CCCNC(=N)N)NC(=O)[C@@H]1CCCN1C(=O)[C@H](CCCNC(=N)N)NC(=O)[C@@H](N)CC=C)C(=O)N[C@@H](CO)C(=O)N[C@@H](Cc1cnc[nH]1)C(=O)N[C@@H](CCCCN)C(=O)NCC(=O)N1CCC[C@H]1C(=O)N[C@@H](CCCC)C(=O)N1CCC[C@H]1C(=O)N[C@@H](Cc1ccccc1)C(=O)O | 
